Assay results taken from ChEMBL document CHEMBL1806370, “Development of novel naphthalimide derivatives and their evaluation as potential melanoma therapeutics” (Eur J Med Chem, 2011).

Experiments:
UACC-903 [1] = test: Induction of apoptosis in human UACC-903 cells assessed as early apoptotic cells at 1 uM after 24 hrs using annexin-V-PE/7-AAD double staining by flow cytometry; assay type: functional
Summary of the method: (§1)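 UACC 903 cells were exposed 24 h at 37 °C to 1, 5 or 25 µM, with DMSO as control. Cells were harvested, washed twice in cold PBS and resuspended at 1×10^6 cells/mL in binding buffer. They were stained with 7-AAD plus PE Annexin V for 20 min at room temperature in the dark and run by flow cytometry within 1 h. Gating: double-negative live, 7-AAD+ dead, Annexin V+/7-AAD− early apoptotic. Three separate experiments.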

Mus musculus [2] = test: Systemic toxicity in Swiss Webster mouse assessed as mortality at 15 mg/kg, ip administered every day for 28 days; assay type: organism-based; parameters: dose 15 mg/kg, route intraperitoneal; conditions: in vivo, 672 h
Summary of the method: (§2)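 Swiss Webster mice, n = 4 per group, dosed i.p. once daily for 28 days at 5, 7.5, 10 or 15 mg/kg body weight. Body weight recorded twice per week; deaths noted over the dosing period.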

[3] = Cytotoxicity against human A375-S2 cells after 24 hrs by MTS assay; assay type: functional, cell-based; conditions: A375-S2, 24 h
Summary of the method: (§3)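 Cells in DMEM with 10% FBS at 37 °C and 5% CO2 were plated at 5×10^3 per well and grown 24 h. They were then exposed 24 or 72 h to 0.5, 1, 5, 10, 25 and 50 µM, with final DMSO 0.5% and DMSO controls. MTS/PMS was added for 4 h at 37 °C. A492 was read with the medium blank subtracted and expressed as % of control. IC50 was taken from three independent experiments (mean ± S.E.).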

UACC-903 [4] = test: Induction of apoptosis in human UACC-903 cells assessed as non-viable cells at 1 uM after 24 hrs using annexin-V-PE/7-AAD double staining by flow cytometry; assay type: functional; summary of the method: as §1
UACC-903 [5] = test: Induction of apoptosis in human UACC-903 cells assessed as non-viable cells at 25 uM after 24 hrs using annexin-V-PE/7-AAD double staining by flow cytometry; assay type: functional; summary of the method: as §1
1205Lu [6] = test: Cytotoxicity against human 1205 Lu cells assessed as decrease in cell viability after 24 hrs by MTS assay; assay type: functional, cell-based; summary of the method: as §3
UACC-903 [7] = test: Induction of apoptosis in human UACC-903 cells assessed as viable cells at 25 uM after 24 hrs using annexin-V-PE/7-AAD double staining by flow cytometry; assay type: functional; conditions: UACC-903, 24 h, read-out: Activity; summary of the method: as §1
UACC-903 [8] = test: Induction of apoptosis in human UACC-903 cells assessed as early apoptotic cells at 5 uM after 24 hrs using annexin-V-PE/7-AAD double staining by flow cytometry; assay type: functional; summary of the method: as §1
SK-MEL-37 (Homo sapiens) [9] = test: Cytotoxicity against human SK-MEL-37 cells assessed as decrease in cell viability after 72 hrs by MTS assay
[10] = Cytotoxicity against human SK-MEL-37 cells after 72 hrs by MTS assay; assay type: functional, cell-based; summary of the method: as §3
UACC-903 [11] = test: Cytotoxicity against human UACC-903 cells assessed as decrease in cell viability after 72 hrs by MTS assay; assay type: functional, cell-based; summary of the method: as §3
UACC-903 [12] = test: Induction of apoptosis in human UACC-903 cells assessed as early apoptotic cells at 25 uM after 24 hrs using annexin-V-PE/7-AAD double staining by flow cytometry; assay type: functional; summary of the method: as §1
Mus musculus [13] = test: Systemic toxicity in Swiss Webster mouse assessed as mortality at 10 mg/kg, ip administered every day for 28 days; assay type: organism-based; parameters: dose 10 mg/kg, route intraperitoneal; conditions: in vivo, 672 h; summary of the method: as §2
A375-S2 [14] = test: Cytotoxicity against human A375-S2 cells assessed as decrease in cell viability after 72 hrs by MTS assay; assay type: functional, cell-based; summary of the method: as §3
[15] = Cytotoxicity against human 1205 Lu cells after 72 hrs by MTS assay; assay type: functional, cell-based; summary of the method: as §3
UACC-903 [16] = test: Induction of apoptosis in human UACC-903 cells assessed as late apoptotic cells at 1 uM after 24 hrs using annexin-V-PE/7-AAD double staining by flow cytometry; assay type: functional; summary of the method: as §1
UACC-903 [17] = test: Cytotoxicity against human UACC-903 cells after 24 hrs by MTS assay; assay type: functional, cell-based; conditions: UACC-903, 24 h; summary of the method: as §3
[18] = Cytotoxicity against human 1205 Lu cells after 24 hrs by MTS assay; assay type: functional, cell-based; summary of the method: as §3
UACC-903 [19] = test: Induction of apoptosis in human UACC-903 cells assessed as viable cells at 5 uM after 24 hrs using annexin-V-PE/7-AAD double staining by flow cytometry; assay type: functional; conditions: UACC-903, 24 h, read-out: Activity; summary of the method: as §1
UACC-903 [20] = test: Antitumor activity against human UACC-903 cells xenografted in athymic Harlan Sprague-Dawley nude mouse assessed as reduction in tumor growth at 9.5 to 10.6 mg/kg, ip administered thrice per week for 24 days measured after 21 days; assay type: functional; conditions: dose mg/kg 9.5-10.6; route intraperitoneal
Summary of the method: (§4)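 Female athymic nude mice, 4–6 weeks old, received 5×10^6 UACC 903 cells s.c. in DMEM/10% FBS above both rib cages. After six days they were randomized at 5 mice/group, 2 tumors/mouse. Dosing was i.p. Mon/Wed/Fri, with one arm dosed daily; controls got DMSO vehicle. Tumor dimensions (calipers, mm³) and body weight were recorded three times weekly.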

UACC-903 [21] = test: Cytotoxicity against human UACC-903 cells after 72 hrs by MTS assay; assay type: functional, cell-based; conditions: UACC-903, 72 h; summary of the method: as §3
UACC-903 [22] = test: Induction of apoptosis in human UACC-903 cells assessed as late apoptotic cells at 5 uM after 24 hrs using annexin-V-PE/7-AAD double staining by flow cytometry; assay type: functional; summary of the method: as §1
UACC-903 [23] = test: Induction of apoptosis in human UACC-903 cells assessed as late apoptotic cells at 25 uM after 24 hrs using annexin-V-PE/7-AAD double staining by flow cytometry; assay type: functional; summary of the method: as §1
Mus musculus [24] = test: Systemic toxicity in athymic Harlan Sprague-Dawley nude mouse xenografted with human UACC-903 cells assessed as reduction in body weight at 9.5 to 10.6 mg/kg, ip administered thrice a week for 24 days; assay type: organism-based; parameters: dose 9.5-10.6 mg/kg, route intraperitoneal; conditions: in vivo, 576 h; summary of the method: as §4
UACC-903 [25] = test: Induction of apoptosis in human UACC-903 cells assessed as viable cells at 1 uM after 24 hrs using annexin-V-PE/7-AAD double staining by flow cytometry; assay type: functional; conditions: UACC-903, 24 h, read-out: Activity; summary of the method: as §1
Mus musculus [26] = test: Systemic toxicity in Swiss Webster mouse assessed as weight loss at 10 mg/kg, ip administered every day for 28 days; assay type: organism-based; parameters: dose 10 mg/kg, route intraperitoneal; conditions: in vivo, 672 h; summary of the method: as §2
UACC-903 [27] = test: Induction of apoptosis in human UACC-903 cells assessed as increase in apoptotic cells after 24 hrs using annexin-V-PE/7-AAD double staining by flow cytometry; assay type: functional, cell-based; summary of the method: as §1
A375-S2 [28] = test: Cytotoxicity against human A375-S2 cells assessed as decrease in cell viability after 24 hrs by MTS assay; assay type: functional, cell-based; summary of the method: as §3
SK-MEL-37 (Homo sapiens) [29] = test: Cytotoxicity against human SK-MEL-37 cells assessed as decrease in cell viability after 24 hrs by MTS assay
UACC-903 [30] = test: Cytotoxicity against human UACC-903 cells assessed as decrease in cell viability after 24 hrs by MTS assay; assay type: functional, cell-based; summary of the method: as §3
[31] = Cytotoxicity against human SK-MEL-37 cells after 24 hrs by MTS assay; assay type: functional, cell-based; summary of the method: as §3
1205Lu [32] = test: Cytotoxicity against human 1205 Lu cells assessed as decrease in cell viability after 72 hrs by MTS assay; assay type: functional, cell-based; summary of the method: as §3
UACC-903 [33] = test: Induction of apoptosis in human UACC-903 cells assessed as non-viable cells at 5 uM after 24 hrs using annexin-V-PE/7-AAD double staining by flow cytometry; assay type: functional; summary of the method: as §1
[34] = Cytotoxicity against human A375-S2 cells after 72 hrs by MTS assay; assay type: functional, cell-based; conditions: A375-S2, 72 h; summary of the method: as §3
UACC-903 [35] = test: Antitumor activity against human UACC-903 cells xenografted in athymic Harlan Sprague-Dawley nude mouse assessed as reduction in tumor growth at 8.5 to 10 mg/kg, ip administered thrice per week for 24 days measured after 21 days; assay type: functional; conditions: dose mg/kg 8.5-10; route intraperitoneal; summary of the method: as §4
Mus musculus [36] = test: Systemic toxicity in athymic Harlan Sprague-Dawley nude mouse xenografted with human UACC-903 cells assessed as reduction in body weight at 8.5 to 10 mg/kg, ip administered thrice a week for 24 days; assay type: organism-based; parameters: dose 8.5-10 mg/kg, route intraperitoneal; conditions: in vivo, 576 h; summary of the method: as §4

SMILES	Activity (UACC-903 [1]) [%]	Activity (Mus musculus [2])	IC50 [3] [µM]	Activity (UACC-903 [4]) [%]	Activity (UACC-903 [5]) [%]	Activity (1205Lu [6])	viability at 25 µM (UACC-903 [7]) [%]	Activity (UACC-903 [8]) [%]	Activity (SK-MEL-37 (Homo sapiens) [9])	IC50 [10] [nM]	Activity (UACC-903 [11])	Activity (UACC-903 [12]) [%]	Activity (Mus musculus [13])	Activity (A375-S2 [14])	IC50 [15] [µM]	Activity (UACC-903 [16]) [%]	IC50 (UACC-903 [17]) [µM]	IC50 [18] [µM]	viability at 5 µM (UACC-903 [19]) [%]	IC50 (UACC-903 [21]) [µM]	further results
N=C(N)SCCN1C(=O)c2cccc3cccc(c23)C1=O	9.11	Toxic	6.7	0.71	0.43	Dose-dependent effect	42.4	17.5	Dose-dependent effect	2150	Dose-dependent effect	47.6	Non-toxic	Dose-dependent effect	18.7	1.04	9.87	22.4	79.7	6.85	growth inhibition (GI) (UACC-903 [20]): 20%; Activity (UACC-903 [22]): 2.41%; Activity (UACC-903 [23]): 9.64%; Activity (Mus musculus [24]): Non-toxic; viability at 1 µM (UACC-903 [25]): 89.1%; Activity (Mus musculus [26]): Non-toxic; Activity (UACC-903 [27]): Dose-dependent effect; Activity (A375-S2 [28]): Dose-dependent effect; Activity (SK-MEL-37 (Homo sapiens) [29]): Dose-dependent effect; Activity (UACC-903 [30]): Dose-dependent effect; IC50 [31]: 3.7 µM; Activity (1205Lu [32]): Dose-dependent effect; Activity (UACC-903 [33]): 0.42%; IC50 [34]: 3.78 µM
O=C1c2cccc3cccc(c23)C(=O)N1CCCCN=C=S	21.1	Toxic	6.89	6.42	6.43	Dose-dependent effect	22.5	34.9	Dose-dependent effect	2120	Dose-dependent effect	51.7	Non-toxic	Dose-dependent effect	3.03	9.79	10.7	4.88	39.4	5.17	growth inhibition (GI) (UACC-903 [35]): 30%; Activity (UACC-903 [22]): 16%; Activity (Mus musculus [36]): Non-toxic; Activity (UACC-903 [23]): 19.3%; viability at 1 µM (UACC-903 [25]): 62.7%; Activity (Mus musculus [26]): Non-toxic; Activity (UACC-903 [27]): Dose-dependent effect; Activity (A375-S2 [28]): Dose-dependent effect; Activity (SK-MEL-37 (Homo sapiens) [29]): Dose-dependent effect; Activity (UACC-903 [30]): Dose-dependent effect; IC50 [31]: 3.89 µM; Activity (1205Lu [32]): Dose-dependent effect; Activity (UACC-903 [33]): 9.69%; IC50 [34]: 3.47 µM
